Data taken from ChEMBL document CHEMBL1781959, “Synthesis and in vitro antitumor activity of substituted quinazoline and quinoxaline derivatives: search for anticancer agent” (Eur J Med Chem, 2011).

Each compound was assayed on SF-268 (assay: Anticancer activity against human SF268 cells assessed as cell growth promotion at 10^-5 M after 48 hrs by SRB assay relative to control).
Format: functional

Row | Compound | Activity
1 | O=c1c2ccccc2nc(-c2ccco2)n1O | 106.3%
2 | O=C(O)c1ccc(-n2c(-c3ccco3)nc3ccccc3c2=O)cc1 | 106.85%

What follows are compounds tested on SNB-19 (assay: Anticancer activity against human SNB19 cells assessed as cell growth promotion at 10^-5 M after 48 hrs by SRB assay relative to control).
Format: functional

Row | Compound | Activity
3 | O=c1c2ccccc2nc(-c2ccco2)n1O | 101.58%
4 | O=C(O)c1ccc(-n2c(-c3ccco3)nc3ccccc3c2=O)cc1 | 91.35%

The compounds below were run on U-251 (assay: Anticancer activity against human U251 cells assessed as cell growth promotion at 10^-5 M after 48 hrs by SRB assay relative to control).
Format: functional

Row | Compound | Activity
5 | O=c1c2ccccc2nc(-c2ccco2)n1O | 110.85%
6 | O=C(O)c1ccc(-n2c(-c3ccco3)nc3ccccc3c2=O)cc1 | 102.8%

These compounds were tested on Malme-3M (assay: Anticancer activity against human MALME-3M cells assessed as cell growth promotion at 10^-5 M after 48 hrs by SRB assay relative to control).
Format: functional

Row | Compound | Activity
7 | O=c1c2ccccc2nc(-c2ccco2)n1O | 122.97%
8 | O=C(O)c1ccc(-n2c(-c3ccco3)nc3ccccc3c2=O)cc1 | 102.96%

What follows are compounds tested on CCRF-CEM (assay: Anticancer activity against human CCRF-CEM cells assessed as cell growth promotion at 10^-5 M after 48 hrs by SRB assay relative to control).
Format: functional

Row | Compound | Activity
9 | O=c1c2ccccc2nc(-c2ccco2)n1O | 98.16%
10 | O=C(O)c1ccc(-n2c(-c3ccco3)nc3ccccc3c2=O)cc1 | 87.86%

What follows are compounds tested on M14 (assay: Anticancer activity against human M14 cells assessed as cell growth promotion at 10^-5 M after 48 hrs by SRB assay relative to control).
Format: functional

Row | Compound | Activity
11 | O=c1c2ccccc2nc(-c2ccco2)n1O | 89.53%
12 | O=C(O)c1ccc(-n2c(-c3ccco3)nc3ccccc3c2=O)cc1 | 103.37%

Each compound was assayed on MDA-MB-435 (assay: Anticancer activity against human MDA-MB-435 cells assessed as cell growth promotion at 10^-5 M after 48 hrs by SRB assay relative to control).
Format: functional

Row | Compound | Activity
13 | O=c1c2ccccc2nc(-c2ccco2)n1O | 124.51%
14 | O=C(O)c1ccc(-n2c(-c3ccco3)nc3ccccc3c2=O)cc1 | 112.17%

Each compound was assayed on SK-MEL-5 (assay: Anticancer activity against human SK-MEL-5 cells assessed as cell growth promotion at 10^-5 M after 48 hrs by SRB assay relative to control).
Format: functional

Row | Compound | Activity
15 | O=c1c2ccccc2nc(-c2ccco2)n1O | 111.56%
16 | O=C(O)c1ccc(-n2c(-c3ccco3)nc3ccccc3c2=O)cc1 | 94.96%

What follows are compounds tested on UACC-257 (assay: Anticancer activity against human UACC257 cells assessed as cell growth promotion at 10^-5 M after 48 hrs by SRB assay relative to control).
Format: functional

Row | Compound | Activity
17 | O=c1c2ccccc2nc(-c2ccco2)n1O | 112.27%
18 | O=C(O)c1ccc(-n2c(-c3ccco3)nc3ccccc3c2=O)cc1 | 107.43%

The compounds below were run on UACC-62 (assay: Anticancer activity against human UACC62 cells assessed as cell growth promotion at 10^-5 M after 48 hrs by SRB assay relative to control).
Format: functional

Row | Compound | Activity
19 | O=c1c2ccccc2nc(-c2ccco2)n1O | 92.42%
20 | O=C(O)c1ccc(-n2c(-c3ccco3)nc3ccccc3c2=O)cc1 | 84.67%

What follows are compounds tested on OVCAR-3 (assay: Anticancer activity against human OVCAR3 cells assessed as cell growth promotion at 10^-5 M after 48 hrs by SRB assay relative to control).
Format: functional

Row | Compound | Activity
21 | O=c1c2ccccc2nc(-c2ccco2)n1O | 114.53%
22 | O=C(O)c1ccc(-n2c(-c3ccco3)nc3ccccc3c2=O)cc1 | 105.38%

The compounds below were run on OVCAR-5 (assay: Anticancer activity against human OVCAR5 cells assessed as cell growth promotion at 10^-5 M after 48 hrs by SRB assay relative to control).
Format: functional

Row | Compound | Activity
23 | O=c1c2ccccc2nc(-c2ccco2)n1O | 100.49%
24 | O=C(O)c1ccc(-n2c(-c3ccco3)nc3ccccc3c2=O)cc1 | 98.22%

Each compound was assayed on NCI/ADR-RES (assay: Anticancer activity against human NCI/ADR-RES cells assessed as cell growth promotion at 10^-5 M after 48 hrs by SRB assay relative to control).
Format: functional

Row | Compound | Activity
25 | O=c1c2ccccc2nc(-c2ccco2)n1O | 112.3%
26 | O=C(O)c1ccc(-n2c(-c3ccco3)nc3ccccc3c2=O)cc1 | 102.28%

Each compound was assayed on SK-OV-3 (assay: Anticancer activity against human SKOV3 cells assessed as cell growth promotion at 10^-5 M after 48 hrs by SRB assay relative to control).
Format: functional

Row | Compound | Activity
27 | O=c1c2ccccc2nc(-c2ccco2)n1O | 106.84%
28 | O=C(O)c1ccc(-n2c(-c3ccco3)nc3ccccc3c2=O)cc1 | 107.59%

Each compound was assayed on 786-0 (assay: Anticancer activity against human 786-0 cells assessed as cell growth promotion at 10^-5 M after 48 hrs by SRB assay relative to control).
Format: functional

Row | Compound | Activity
29 | O=c1c2ccccc2nc(-c2ccco2)n1O | 104.23%
30 | O=C(O)c1ccc(-n2c(-c3ccco3)nc3ccccc3c2=O)cc1 | 105.17%

What follows are compounds tested on A498 (assay: Anticancer activity against human A498 cells assessed as cell growth promotion at 10^-5 M after 48 hrs by SRB assay relative to control).
Format: functional

Row | Compound | Activity
31 | O=c1c2ccccc2nc(-c2ccco2)n1O | 97.65%
32 | O=C(O)c1ccc(-n2c(-c3ccco3)nc3ccccc3c2=O)cc1 | 106.88%

Each compound was assayed on CAKI-1 (assay: Anticancer activity against human Caki1 cells assessed as cell growth promotion at 10^-5 M after 48 hrs by SRB assay relative to control).
Format: functional

Row | Compound | Activity
33 | O=c1c2ccccc2nc(-c2ccco2)n1O | 102.81%
34 | O=C(O)c1ccc(-n2c(-c3ccco3)nc3ccccc3c2=O)cc1 | 102.24%

These compounds were tested on RXF 393 (assay: Anticancer activity against human RXF393 cells assessed as cell growth promotion at 10^-5 M after 48 hrs by SRB assay relative to control).
Format: functional

Row | Compound | Activity
35 | O=c1c2ccccc2nc(-c2ccco2)n1O | 117.15%
36 | O=C(O)c1ccc(-n2c(-c3ccco3)nc3ccccc3c2=O)cc1 | 109.93%

Each compound was assayed on SN12C (assay: Anticancer activity against human SN12C cells assessed as cell growth promotion at 10^-5 M after 48 hrs by SRB assay relative to control).
Format: functional

Row | Compound | Activity
37 | O=c1c2ccccc2nc(-c2ccco2)n1O | 98.6%
38 | O=C(O)c1ccc(-n2c(-c3ccco3)nc3ccccc3c2=O)cc1 | 99.34%

These compounds were tested on UO-31 (assay: Anticancer activity against human UO31 cells assessed as cell growth promotion at 10^-5 M after 48 hrs by SRB assay relative to control).
Format: functional

Row | Compound | Activity
39 | O=c1c2ccccc2nc(-c2ccco2)n1O | 68.92%
40 | O=C(O)c1ccc(-n2c(-c3ccco3)nc3ccccc3c2=O)cc1 | 68.61%

Each compound was assayed on HL-60(TB) (assay: Anticancer activity against human HL-60(TB) cells assessed as cell growth promotion at 10^-5 M after 48 hrs by SRB assay relative to control).
Format: functional
In short: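 NCI-60 single-dose screen: compound at 10^-5 M, 48 h at 37 °C, 5% CO2; cells grown in RPMI 1640 with 5% FBS and 2 mM L-glutamine, pre-incubated 24 h before dosing. Adherent cells fixed with cold TCA; endpoint is sulforhodamine B protein staining. Percent growth of treated cells is reported relative to untreated control.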

Row | Compound | Activity
41 | O=c1c2ccccc2nc(-c2ccco2)n1O | 95.84%
42 | O=C(O)c1ccc(-n2c(-c3ccco3)nc3ccccc3c2=O)cc1 | 94.52%

What follows are compounds tested on K562 (assay: Anticancer activity against human K562 cells assessed as cell growth promotion at 10^-5 M after 48 hrs by SRB assay relative to control).
Format: functional

Row | Compound | Activity
43 | O=c1c2ccccc2nc(-c2ccco2)n1O | 105.54%
44 | O=C(O)c1ccc(-n2c(-c3ccco3)nc3ccccc3c2=O)cc1 | 98.25%

Each compound was assayed on MOLT-4 (assay: Anticancer activity against human MOLT4 cells assessed as cell growth promotion at 10^-5 M after 48 hrs by SRB assay relative to control).
Format: functional

Row | Compound | Activity
45 | O=c1c2ccccc2nc(-c2ccco2)n1O | 101.31%
46 | O=C(O)c1ccc(-n2c(-c3ccco3)nc3ccccc3c2=O)cc1 | 91.05%

The compounds below were run on MDA-MB-231 (assay: Anticancer activity against human MDA-MB-231 cells assessed as cell growth promotion at 10^-5 M after 48 hrs by SRB assay relative to control).
Format: functional

Row | Compound | Activity
47 | O=c1c2ccccc2nc(-c2ccco2)n1O | 93.48%
48 | O=C(O)c1ccc(-n2c(-c3ccco3)nc3ccccc3c2=O)cc1 | 83.73%

The compounds below were run on T47D (assay: Anticancer activity against human T47D cells assessed as cell growth promotion at 10^-5 M after 48 hrs by SRB assay relative to control).
Format: functional

Row | Compound | Activity
49 | O=c1c2ccccc2nc(-c2ccco2)n1O | 106.81%
50 | O=C(O)c1ccc(-n2c(-c3ccco3)nc3ccccc3c2=O)cc1 | 83%

Each compound was assayed on SR (assay: Anticancer activity against human SR cells assessed as cell growth promotion at 10^-5 M after 48 hrs by SRB assay relative to control).
Format: functional

Row | Compound | Activity
51 | O=c1c2ccccc2nc(-c2ccco2)n1O | 94.7%
52 | O=C(O)c1ccc(-n2c(-c3ccco3)nc3ccccc3c2=O)cc1 | 92.85%

These compounds were tested on EKVX (assay: Anticancer activity against human EKVX cells assessed as cell growth promotion at 10^-5 M after 48 hrs by SRB assay relative to control).
Format: functional

Row | Compound | Activity
53 | O=c1c2ccccc2nc(-c2ccco2)n1O | 109.13%
54 | O=C(O)c1ccc(-n2c(-c3ccco3)nc3ccccc3c2=O)cc1 | 98.39%

What follows are compounds tested on HOP-62 (assay: Anticancer activity against human HOP62 cells assessed as cell growth promotion at 10^-5 M after 48 hrs by SRB assay relative to control).
Format: functional

Row | Compound | Activity
55 | O=c1c2ccccc2nc(-c2ccco2)n1O | 112.74%
56 | O=C(O)c1ccc(-n2c(-c3ccco3)nc3ccccc3c2=O)cc1 | 107.05%

What follows are compounds tested on NCI-H23 (assay: Anticancer activity against human NCI-H23 cells assessed as cell growth promotion at 10^-5 M after 48 hrs by SRB assay relative to control).
Format: functional

Row | Compound | Activity
57 | O=c1c2ccccc2nc(-c2ccco2)n1O | 105.41%
58 | O=C(O)c1ccc(-n2c(-c3ccco3)nc3ccccc3c2=O)cc1 | 98.82%

These compounds were tested on NCI-H322M (assay: Anticancer activity against human NCI-H322M cells assessed as cell growth promotion at 10^-5 M after 48 hrs by SRB assay relative to control).
Format: functional

Row | Compound | Activity
59 | O=c1c2ccccc2nc(-c2ccco2)n1O | 97.18%
60 | O=C(O)c1ccc(-n2c(-c3ccco3)nc3ccccc3c2=O)cc1 | 97.61%

These compounds were tested on NCI-H460 (assay: Anticancer activity against human NCI-H460 cells assessed as cell growth promotion at 10^-5 M after 48 hrs by SRB assay relative to control).
Format: functional

Row | Compound | Activity
61 | O=c1c2ccccc2nc(-c2ccco2)n1O | 108.52%
62 | O=C(O)c1ccc(-n2c(-c3ccco3)nc3ccccc3c2=O)cc1 | 95.38%

The compounds below were run on HCT-116 (assay: Anticancer activity against human HCT116 cells assessed as cell growth promotion at 10^-5 M after 48 hrs by SRB assay relative to control).
Format: functional

Row | Compound | Activity
63 | O=c1c2ccccc2nc(-c2ccco2)n1O | 105.94%
64 | O=C(O)c1ccc(-n2c(-c3ccco3)nc3ccccc3c2=O)cc1 | 99.69%

What follows are compounds tested on HCT-15 (assay: Anticancer activity against human HCT15 cells assessed as cell growth promotion at 10^-5 M after 48 hrs by SRB assay relative to control).
Format: functional

Row | Compound | Activity
65 | O=c1c2ccccc2nc(-c2ccco2)n1O | 108.36%
66 | O=C(O)c1ccc(-n2c(-c3ccco3)nc3ccccc3c2=O)cc1 | 93.69%

These compounds were tested on HT-29 (assay: Anticancer activity against human HT-29 cells assessed as cell growth promotion at 10^-5 M after 48 hrs by SRB assay relative to control).
Format: functional

Row | Compound | Activity
67 | O=c1c2ccccc2nc(-c2ccco2)n1O | 103.19%
68 | O=C(O)c1ccc(-n2c(-c3ccco3)nc3ccccc3c2=O)cc1 | 92%

What follows are compounds tested on KM12 (assay: Anticancer activity against human KM12 cells assessed as cell growth promotion at 10^-5 M after 48 hrs by SRB assay relative to control).
Format: functional

Row | Compound | Activity
69 | O=c1c2ccccc2nc(-c2ccco2)n1O | 110.22%
70 | O=C(O)c1ccc(-n2c(-c3ccco3)nc3ccccc3c2=O)cc1 | 104.99%

These compounds were tested on SW-620 (assay: Anticancer activity against human SW620 cells assessed as cell growth promotion at 10^-5 M after 48 hrs by SRB assay relative to control).
Format: functional

Row | Compound | Activity
71 | O=c1c2ccccc2nc(-c2ccco2)n1O | 107.69%
72 | O=C(O)c1ccc(-n2c(-c3ccco3)nc3ccccc3c2=O)cc1 | 106.15%
